Source: ChEMBL document CHEMBL4229364, “Structure-activity relationships of 2, 4-disubstituted pyrimidines as dual ERα/VEGFR-2 ligands with anti-breast cancer activity” (Eur J Med Chem, 2018)
Calls of active or inactive are those of the source. The rule behind the calls is not given here.

Assays:
[1] = target: T1, Vascular endothelial growth factor receptor 2 (Homo sapiens, UniProt P35968); settings: at 10 µM
HUVEC = test: Antiproliferative activity against HUVEC after 48 hrs by MTT assay; format: functional, cell-based; settings: Homo sapiens
Summary of the method: (§1)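 MTT assay. Cells were grown in RPMI1640 with 10% FBS and penicillin/streptomycin at 37°C, 5% CO2, seeded at 1×10^5/mL and rested 24 h. Compound was added at 4×10^-5 to 1×10^-6 mol/L for 48 h; controls received 1% DMSO. MTT (5 mg/mL) was added for 4 h in the dark and the formazan dissolved in DMSO. A490 was read and IC50 derived.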

[2] = target: T1, Vascular endothelial growth factor receptor 2; test: Inhibition of VEGFR2 (unknown origin) using TK substrate after 1 hr by HTRF assay
Ishikawa = test: Antiproliferative activity against human Ishikawa cells after 48 hrs by MTT assay; format: functional, cell-based
Summary of the method: as §1

MCF7 = test: Antiproliferative activity against human MCF7 cells after 48 hrs by MTT assay; format: functional, cell-based; settings: MCF7, 48 h
Summary of the method: as §1

Estrogen receptor = target: T2, Estrogen receptor (Homo sapiens, UniProt P03372); test: Displacement of Fluormone ES2 Green from full length human ER-alpha expressed in insect cells after 2 hrs by fluorescence polarization assay
T2 sequence (P03372 whole entry): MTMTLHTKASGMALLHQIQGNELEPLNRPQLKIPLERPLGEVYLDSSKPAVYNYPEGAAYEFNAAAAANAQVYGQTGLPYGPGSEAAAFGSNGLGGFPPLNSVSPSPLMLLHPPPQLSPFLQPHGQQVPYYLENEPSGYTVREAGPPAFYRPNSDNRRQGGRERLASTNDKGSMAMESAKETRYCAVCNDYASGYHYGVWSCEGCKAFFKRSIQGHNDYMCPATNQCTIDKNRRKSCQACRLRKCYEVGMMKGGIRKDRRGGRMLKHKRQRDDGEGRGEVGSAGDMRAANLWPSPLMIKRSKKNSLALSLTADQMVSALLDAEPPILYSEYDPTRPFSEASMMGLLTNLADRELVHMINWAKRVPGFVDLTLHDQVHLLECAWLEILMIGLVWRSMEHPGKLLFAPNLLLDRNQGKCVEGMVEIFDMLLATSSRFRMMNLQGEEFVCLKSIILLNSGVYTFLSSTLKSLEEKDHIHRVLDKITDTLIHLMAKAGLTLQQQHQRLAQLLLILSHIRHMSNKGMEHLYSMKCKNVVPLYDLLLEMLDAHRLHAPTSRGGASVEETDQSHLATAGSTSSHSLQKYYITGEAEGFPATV

Chorioallantoic membrane = test: In vivo antiangiogenic activity in chicken egg chorioallantoic membrane at 1 uM after 72 hrs; format: functional, organism-based; settings: Gallus gallus
Summary of the method: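 Chick CAM assay. Fertilized eggs were incubated 7 days at 37°C, then a window of about 1 cm² was opened in the shell. […] Eggs were incubated a further 72 h at 37°C and 60% humidity. CAM was fixed in acetone/ethanol for 10 min and vessels imaged.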

T1 sequence (P35968 whole entry): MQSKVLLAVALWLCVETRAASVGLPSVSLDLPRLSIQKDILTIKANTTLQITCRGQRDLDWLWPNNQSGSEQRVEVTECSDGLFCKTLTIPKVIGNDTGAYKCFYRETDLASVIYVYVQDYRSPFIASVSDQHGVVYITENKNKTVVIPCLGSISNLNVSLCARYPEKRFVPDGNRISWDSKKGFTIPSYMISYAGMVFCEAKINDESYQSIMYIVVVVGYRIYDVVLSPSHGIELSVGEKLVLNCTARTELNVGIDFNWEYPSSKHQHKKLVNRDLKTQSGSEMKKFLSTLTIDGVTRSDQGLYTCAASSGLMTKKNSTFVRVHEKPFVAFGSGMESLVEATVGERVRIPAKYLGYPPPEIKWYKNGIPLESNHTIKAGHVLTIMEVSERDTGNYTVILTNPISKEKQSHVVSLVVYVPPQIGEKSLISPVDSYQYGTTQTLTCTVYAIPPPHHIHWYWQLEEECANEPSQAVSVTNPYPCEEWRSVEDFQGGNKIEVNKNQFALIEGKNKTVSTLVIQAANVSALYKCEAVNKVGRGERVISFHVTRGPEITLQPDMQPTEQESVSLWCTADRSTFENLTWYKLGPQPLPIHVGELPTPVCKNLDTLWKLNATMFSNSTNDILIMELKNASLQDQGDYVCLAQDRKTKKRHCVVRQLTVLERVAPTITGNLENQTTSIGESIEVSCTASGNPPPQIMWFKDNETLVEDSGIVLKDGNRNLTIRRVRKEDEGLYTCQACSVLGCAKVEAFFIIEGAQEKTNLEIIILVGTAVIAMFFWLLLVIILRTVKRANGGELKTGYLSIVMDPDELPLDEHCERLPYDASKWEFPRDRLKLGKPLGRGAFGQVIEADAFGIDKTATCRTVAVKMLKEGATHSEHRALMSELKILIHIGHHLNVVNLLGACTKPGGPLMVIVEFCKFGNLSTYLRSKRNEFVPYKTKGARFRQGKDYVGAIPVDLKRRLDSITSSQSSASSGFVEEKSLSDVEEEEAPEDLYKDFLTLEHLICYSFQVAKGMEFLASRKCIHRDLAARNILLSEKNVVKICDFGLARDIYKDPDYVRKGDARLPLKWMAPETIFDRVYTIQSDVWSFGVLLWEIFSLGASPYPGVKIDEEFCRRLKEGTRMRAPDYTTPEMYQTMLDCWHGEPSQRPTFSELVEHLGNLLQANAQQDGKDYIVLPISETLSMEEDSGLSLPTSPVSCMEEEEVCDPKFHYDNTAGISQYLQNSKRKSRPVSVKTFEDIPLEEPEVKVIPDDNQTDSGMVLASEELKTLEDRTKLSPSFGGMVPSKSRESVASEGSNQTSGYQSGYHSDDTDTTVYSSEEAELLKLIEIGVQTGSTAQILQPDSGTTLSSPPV

SMILES	inhibition [1] [%]	IC50 (HUVEC) [µM]	IC50 [2] [nM]	IC50 (Ishikawa) [µM]	IC50 (MCF7) [µM]	IC50 (Estrogen receptor) [µM]	Activity (Chorioallantoic membrane)
COc1ccc(-c2nc(Cl)cc(Oc3ccc(OCCN(C)C)cc3)n2)cc1	61.2	> 40	> 1000	> 40	> 40	5.96	–
CCN(CC)CCOc1ccc(Nc2nc(-c3ccc(OC)cc3)nc(Cl)c2-c2ccccc2)cc1	90.3	4.34	67	9.98	8.59	–	–
COc1ccc(-c2nc(Cl)cc(Nc3ccc(OCCN4CCCC4)cc3)n2)cc1	51.9	11.3	> 1000	17.3	43.7	–	–
COc1ccc(-c2nc(Cl)c(-c3ccccc3)c(Nc3ccc(OCCN4CCCC4)cc3)n2)cc1	49.4	5.02	> 1000	3.81	7.84	–	–
CCN(CC)CCOc1ccc(Oc2cc(Cl)nc(-c3ccc(OC)cc3)n2)cc1	80	23.3	> 1000	24.9	49.6	5.13	–
COc1ccc(-c2nc(Cl)c(-c3ccccc3)c(Oc3ccc(OCCN4CCCC4)cc3)n2)cc1	75.3	10.6	> 1000	14.1	32.4	2.17	–
COc1ccc(-c2nc(Cl)cc(Nc3ccc(NC(=O)CN4CCCC4)cc3)n2)cc1	61.3	4.82	> 1000	18.4	23.4	2.86	–
CCN(CC)CC(=O)Nc1ccc(Nc2nc(-c3ccc(OC)cc3)nc(Cl)c2-c2ccccc2)cc1	40.2	> 40	> 1000	> 40	> 40	–	–
CCN(CC)CCOc1ccc(Oc2nc(-c3ccc(OC)cc3)nc(Cl)c2-c2ccccc2)cc1	60.2	15.1	> 1000	23.5	> 40	–	–
COc1ccc(-c2nc(Cl)c(-c3ccccc3)c(Nc3ccc(OCCN(C)C)cc3)n2)cc1	50.9	14.2	> 1000	6.34	7.56	–	–
CCN(CC)CCNC(=O)c1c(C)[nH]c(/C=C2\C(=O)Nc3ccc(F)cc32)c1C [SUNITINIB]	–	6.36	–	–	–	–	Active
COc1ccc(-c2nc(Cl)c(-c3ccccc3)c(Oc3ccc(OCCN(C)C)cc3)n2)cc1	90.9	11.7	101	17.7	21.8	–	–
